These results are taken from the array DNA melting data of Ke et al. (doi:10.1101/2024.01.08.574731).

Series [1] in a line: melting temperature; fluorescence melt of hairpins on a sequencing array, two-state fit, raised by 9.35 °C to match UV melts. Particulars: sodium 0.088 M. The method in brief: (§1)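 Library hairpins on a sequenced MiSeq flow cell carried annealed Cy3 and quencher oligos, and their Cy3 fluorescence was imaged in 50 mM Na-HEPES pH 8.0 with 25 mM NaCl, in 2.5 °C steps up to 60 °C. Signals were normalised to Cy3 before quenching and to control constructs. Melting temperature and folding enthalpy were obtained from bootstrapped two-state fits, combined by inverse-variance weighting across four replicates, and the fitted temperatures were then raised by 9.35 °C to match UV melts.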

A short description of series [2]: folding enthalpy; higher = less favourable; fluorescence melt of hairpins on a sequencing array, two-state fit. Particulars: sodium 0.088 M. The method in brief: as §1

GCGAACGAAAGTTACGC ((((((....))).))): in series [1], the Tm turned out to be 51.5 °C. In addition, the folding enthalpy in series [2] is -22.7 kcal/mol.
For GCGAACGAAAGTTGGCGC ((((((....)))..))), the Tm in series [1] stood at 53.9 °C. Further, in series [2], the folding enthalpy was -32.8 kcal/mol.
On the same counts, the results for GCGAACGAAAGTTGTCGC ((((((....)))..))) are 44.1 °C and -26.2 kcal/mol.
In the case of GCGAACGAAAGTTTCGC ((((((....))).))), the Tm in series [1] was 60 °C. In series [2], the folding enthalpy was -36.7 kcal/mol.
The like results for GCGAACGAAAGTTTGCGC ((((((....)))..))) were, in that order, 61.8 °C and -41.9 kcal/mol.
Consider GCGAACGGAAACGCTCAC (.((.((....)).)).), for which the Tm in series [1] turned out to be 34 °C. Also, the folding enthalpy in series [2] is -14.3 kcal/mol.
On the same counts, the results for GCGAACTCGAAAGAGCGC (((..(((....)))))) are 49.3 °C and -27.6 kcal/mol.
The like results for GCGAAGAATCGC ((((....)))) were, in that order, 50.2 °C and -11.4 kcal/mol.
On the same counts, the results for GCGAAGCGAAAGCCGCGC (((..((....))..))) are 61.6 °C and -16.8 kcal/mol.
As to GCGAAGCGAAAGCGCCGC (((..((....))..))), the Tm in series [1] came out at 65.4 °C. Further, in series [2], the folding enthalpy is -17.9 kcal/mol.
The like results for GCGAAGCGAAAGCTGGGC ((..(((....)))..)) were, in that order, 43.7 °C and -9.44 kcal/mol.
As to GCGAAGCGAAAGCTTGGC ((.((((....)))).)), the Tm in series [1] came to 52 °C. The folding enthalpy in series [2] is -18.1 kcal/mol.
As for GCGAAGGGAAACCTCCGC (((.(((....))).))), in series [1], the Tm came to 46.6 °C. For the same sequence, the folding enthalpy in series [2] is -26.1 kcal/mol.
In the case of GCGAAGGGAAACCTTCAC (.(((((....))))).), the Tm in series [1] amounted to 38.6 °C. The folding enthalpy in series [2] is -18.1 kcal/mol.
With GCGAAGTCTCGC ((((....)))), in series [1], the Tm amounted to 47.7 °C. The folding enthalpy in series [2] is -14.2 kcal/mol.
Take GCGAAGTTTCGC ((((....)))): the Tm in series [1] turned out to be 50.7 °C. The folding enthalpy in series [2] is -18.2 kcal/mol.
The like results for GCGAATACGAAAGTACGC (((..(((....)))))) were, in that order, 44.9 °C and -25 kcal/mol.
For GCGAATCGTCGC ((((....)))), in series [1], the Tm worked out at 47.7 °C. Also, the folding enthalpy in series [2] was -18 kcal/mol.
On the same counts, the results for GCGAATGATCGC ((((....)))) are 42.3 °C and -17.7 kcal/mol.
On the same counts, the results for GCGAATGGAAACGTTCGC (((((.(....).))))) are 56.7 °C and -38.4 kcal/mol.
For GCGAATGGTCGC ((((....)))), the Tm in series [1] was 47.8 °C. Further, the folding enthalpy in series [2] was -10.4 kcal/mol.
On the same counts, the results for GCGAATGTTCGC ((((....)))) are 50.3 °C and -25.7 kcal/mol.
Consider GCGACAATCGC ((((...)))), for which the Tm in series [1] came out at 41.3 °C. Also, the folding enthalpy in series [2] was -13.9 kcal/mol.
The like results for GCGACACATCGC ((((....)))) were, in that order, 50.3 °C and -24.2 kcal/mol.
With GCGACACCTCGC ((((....)))), the Tm in series [1] was 51.3 °C. In series [2], the folding enthalpy is -29.5 kcal/mol.
For GCGACAGGAAACTGCCAC (.(.(((....))).).), the Tm in series [1] worked out at 20.6 °C. Also, the folding enthalpy in series [2] is -9.04 kcal/mol.
The like results for GCGACATCGAAAGATCGC (((..(((....)))))) were, in that order, 45.9 °C and -26.7 kcal/mol.
On the same counts, the results for GCGACATTCGC ((((...)))) are 52.3 °C and -14 kcal/mol.
For GCGACCCATCGC ((((....)))), the Tm in series [1] worked out at 52.2 °C. Besides, the folding enthalpy in series [2] is -19.5 kcal/mol.
For GCGACCGAAAGGTACGC ((((((....))).))), the Tm in series [1] was determined as 58.1 °C. Also, in series [2], the folding enthalpy is -23.8 kcal/mol.
On the same counts, the results for GCGACCGAAAGGTCCCGC ((((((....)))..))) are 42.1 °C and -13.3 kcal/mol.
Turning to GCGACCGAAAGGTGTCGC ((((((....)))..))), in series [1], the Tm came out at 59 °C. For the same sequence, the folding enthalpy in series [2] is -35.5 kcal/mol.
The like results for GCGACCGAAAGGTTACGC ((((((....)))..))) were, in that order, 50 °C and -26.6 kcal/mol.
Consider GCGACCGCTCGC ((((....)))), for which the Tm in series [1] amounted to 48.1 °C. Moreover, in series [2], the folding enthalpy was -17.3 kcal/mol.
On the same counts, the results for GCGACCGGAAACGGCCGC (((.(((....))).))) are 65.1 °C and -25.9 kcal/mol.
On the same counts, the results for GCGACCGGAAACGGTCAC (.(((((....))))).) are 51.4 °C and -12.3 kcal/mol.
With GCGACGATCGC ((((...)))), the Tm in series [1] was 42.4 °C. Further, in series [2], the folding enthalpy is -13.6 kcal/mol.
On the same counts, the results for GCGACGCGAAAGCACCGC (((..((....))..))) are 55.8 °C and -19.7 kcal/mol.
As for GCGACGCGAAAGCATAGC ((.(.((....)).).)), the Tm in series [1] amounted to 62.7 °C. For the same sequence, the folding enthalpy in series [2] was -18.8 kcal/mol.
The like results for GCGACGCGAAAGCGATGC ((..(((....)))..)) were, in that order, 61.8 °C and -24.1 kcal/mol.
On the same counts, the results for GCGACGCGAAAGCTTTGC ((.(.((....)).).)) are 44.7 °C and -18.6 kcal/mol.
Consider GCGACGCTTCGC ((((....)))), for which the Tm in series [1] was 55.7 °C. Also, the folding enthalpy in series [2] was -14.7 kcal/mol.
The like results for GCGACGGGAAACCATCGC ((((.((....)).)))) were, in that order, 51.4 °C and -45.5 kcal/mol.
As for GCGACTGGAAACAGCCAC (.(.(((....))).).), the Tm in series [1] came out at 27.7 °C. In addition, in series [2], the folding enthalpy was -12.2 kcal/mol.
On the same counts, the results for GCGACTGGAAACGGTCGC (((((.(....).))))) are 64.7 °C and -46.3 kcal/mol.
The like results for GCGACTGGTCGC ((((....)))) were, in that order, 60.3 °C and -38.1 kcal/mol.
Turning to GCGAGACCGAAAGGTCGC (((..(((....)))))), the Tm in series [1] is 59.1 °C. Also, in series [2], the folding enthalpy was -10.3 kcal/mol.
The like results for GCGAGACCTCGC ((((....)))) were, in that order, 56.5 °C and -13.8 kcal/mol.
As for GCGAGACGAAAGTCCCGC (((.(((....))).))), in series [1], the Tm is 59 °C. For the same sequence, the folding enthalpy in series [2] is -35.6 kcal/mol.
Consider GCGAGACGTCGC ((((....)))), for which, in series [1], the Tm was found to be 52.9 °C. For the same sequence, the folding enthalpy in series [2] is -8.79 kcal/mol.
The like results for GCGAGAGCGAAAGCTCGC (((..(((....)))))) were, in that order, 65.6 °C and -9.94 kcal/mol.
The like results for GCGAGCATTCGC ((((....)))) were, in that order, 57.1 °C and -27.1 kcal/mol.
On the same counts, the results for GCGAGCCATCGC ((((....)))) are 57.2 °C and -28.4 kcal/mol.
As to GCGAGCGAAAGCTGGCGC ((((((....)))..))), in series [1], the Tm is 68.7 °C. Further, in series [2], the folding enthalpy is -25 kcal/mol.
On the same counts, the results for GCGAGCGAAAGCTTCCGC ((((((....)))..))) are 44.2 °C and -16.6 kcal/mol.
As to GCGAGCGATCGC ((((....)))), the Tm in series [1] is 53.5 °C. For the same sequence, the folding enthalpy in series [2] is -25.3 kcal/mol.
On the same counts, the results for GCGAGCGCTCGC ((((....)))) are 65 °C and -46.8 kcal/mol.
The like results for GCGAGCGGAAACGCTCAC (.(((((....))))).) were, in that order, 50.6 °C and -12.3 kcal/mol.
For GCGAGCGTTCGC ((((....)))), in series [1], the Tm is 49 °C. In addition, in series [2], the folding enthalpy is -14.2 kcal/mol.
In the case of GCGAGGAATCGC ((((....)))), in series [1], the Tm amounted to 54.6 °C. Moreover, the folding enthalpy in series [2] is -20.5 kcal/mol.
The like results for GCGAGGCGAAAGCAACGC (((..((....))..))) were, in that order, 61.8 °C and -21.6 kcal/mol.
The like results for GCGAGGCGAAAGCAGCGC (((..((....))..))) were, in that order, 68.9 °C and -29.9 kcal/mol.
Regarding GCGAGGCGAAAGCTTGGC ((.(.((....)).).)), the Tm in series [1] is 46.1 °C. Moreover, the folding enthalpy in series [2] is -12.1 kcal/mol.
On the same counts, the results for GCGAGGCGAAAGCTTTGC ((.(.((....)).).)) are 51.5 °C and -20.3 kcal/mol.
In the case of GCGAGGCTTCGC ((((....)))), in series [1], the Tm was found to be 66.7 °C. Further, the folding enthalpy in series [2] is -17.9 kcal/mol.
With GCGAGGGTCGC ((((...)))), the Tm in series [1] came out at 62 °C. In addition, the folding enthalpy in series [2] was -7.26 kcal/mol.
Regarding GCGAGGTGTCGC ((((....)))), the Tm in series [1] worked out at 65.7 °C. Besides, the folding enthalpy in series [2] is -5.64 kcal/mol.
The like results for GCGAGTAATCGC ((((....)))) were, in that order, 58.6 °C and -20.9 kcal/mol.
The like results for GCGAGTCCTCGC ((((....)))) were, in that order, 56.2 °C and -30.2 kcal/mol.
The like results for GCGAGTCGAAAGACACGC (((.(((....))).))) were, in that order, 66.6 °C and -38.4 kcal/mol.
Take GCGAGTGGAAACACTCAC (.(((((....))))).): the Tm in series [1] stood at 45.7 °C. In addition, the folding enthalpy in series [2] is -14 kcal/mol.
Turning to GCGAGTGGAAACGTTCGC ((((..(....)..)))), the Tm in series [1] was 45.5 °C. In series [2], the folding enthalpy was -24.6 kcal/mol.
On the same counts, the results for GCGAGTTGTCGC ((((....)))) are 50.9 °C and -15.5 kcal/mol.
On the same counts, the results for GCGATACCTCGC ((((....)))) are 51.4 °C and -24.9 kcal/mol.
GCGATAGGTCGC ((((....)))): the Tm in series [1] was found to be 51.4 °C. Moreover, the folding enthalpy in series [2] was -24.5 kcal/mol.
On the same counts, the results for GCGATATCTCGC ((((....)))) are 48.5 °C and -20.5 kcal/mol.
On the same counts, the results for GCGATATGTCGC ((((....)))) are 55 °C and -26.4 kcal/mol.
